hERG rescue = compounds protecting human hERG from proarrhythmic drug block | activation (rescue from dofetilide block), less the hit threshold, % at 10 µM | 0.51% of 310,000 active | CHO-hERG, FluxOR thallium flux, dofetilide IC70 present;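 active = activation above the mean of controls blocked by dofetilide plus 5 SD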;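 note: thallium influx through hERG after potassium depolarization seen as dye fluorescence rise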
KCNQ1 block = blocks the human KCNQ1 potassium channel; CHO-K1 KCNQ1, FluxOR thallium flux fluorescence; stronger effect = higher value; B-score at 10 µM; 1.3% of 310,000 active;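 active = compounds whose thallium flux B-score, printed positive for inhibition, exceeds three library SD while starting fluorescence stays within three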;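 note: channel opened by potassium depolarization with thallium stimulus after 20 min compound exposure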
KCNK3 inh = human KCNK3 channel inhibition, primary screen | O14649 | 0.84% of 340,000 active | CHO-KCNK3 thallium flux, FluxOR fluorescence; stronger effect = lower value | B-score at 10 µM;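 active = B-score under library mean minus 4 SD, starting fluorescence ratio at most library mean plus 5 SD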;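 note: more negative B-score means stronger inhibition of thallium flux through KCNK3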
KCNQ1 act = potentiators or activators of human KCNQ1 potassium channel; P51787; CHO-K1 KCNQ1, thallium flux FluxOR fluorescence; stronger effect = higher value; B-score at 10 µM; 0.35% of 310,000 active; AID 2648;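 active = fluorescence ratio B-score, a plate-corrected score, at least three library SD, with initial intensity B-score within 5 SD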
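Doses: Single concentration per compound, DMSO matched to controls | Test system: KCNQ1-transfected CHO-K1 cells | Timing: 90 min dye loading and 20 min compound exposure, both at room temperature | Measured by: Kinetic FluxOR thallium fluorescence, 10-s 1-Hz baseline, 110-s post-stimulus read | Medium: Assay buffer with matched DMSO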
Kir21 block = inhibitors of mouse Kir2.1 inward-rectifier potassium channel | HEK293-Kir2.1, FluxOR thallium flux fluorescence; stronger effect = lower value | 0.85% of 310,000 active | AID 1672 | B-score at 10 µM;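 active = fluorescence ratio B-score at or below minus 3 SD of library scores, with starting-brightness B-score within 2 SD, cut at about -4.2 in these data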;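 note: channel flux triggered by added potassium and thallium sulfate stimulus; B-score of peak minus minimum fluorescence over baseline after thallium stimulus; more negative B-score means stronger Kir2.1 block with less thallium influx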
KCNK9 inh = blocks the human KCNK9 two-pore domain potassium channel; 1.2% of 310,000 active; B-score at 10 µM; Q9NPC2; HEK293 KCNK9, FluxOR thallium flux fluorescence; stronger effect = lower value;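 active = ratio B-score over 3 SD below the library mean, with starting fluorescence within 5 SD of its mean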;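 note: negative B-score means less thallium flux so channel inhibition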
Target sequence (Q9NPC2 whole entry, looked up, the tested form may be a part): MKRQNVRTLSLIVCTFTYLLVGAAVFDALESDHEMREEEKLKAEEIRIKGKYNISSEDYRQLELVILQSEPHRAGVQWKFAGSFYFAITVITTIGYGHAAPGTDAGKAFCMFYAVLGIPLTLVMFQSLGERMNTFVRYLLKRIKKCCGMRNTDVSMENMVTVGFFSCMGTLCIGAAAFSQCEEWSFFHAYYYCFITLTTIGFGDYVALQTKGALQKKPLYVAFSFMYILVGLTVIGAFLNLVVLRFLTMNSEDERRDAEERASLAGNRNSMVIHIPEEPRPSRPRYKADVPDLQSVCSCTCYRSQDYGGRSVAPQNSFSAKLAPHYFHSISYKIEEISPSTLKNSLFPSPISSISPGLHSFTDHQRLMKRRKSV
KCNK9 block conf = human KCNK9 inhibitor confirmation | shares compounds with KCNK9 inh | HEK293 KCNK9 cells, FluxOR thallium flux fluorescence | inhibition, % at 10 µM | 43% of 4,900 active;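 active = thallium signal inhibited by more than 5 SD of the compound-free buffer control wells, on both duplicate plates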;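 note: 0% = assay buffer control wells without compound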
Kir21 sel = tests whether KCNK9 modulators also affect mouse Kir2.1; 4% of 4,900 active; AID 492993; Kir2.1 cells, FluxOR thallium flux fluorescence; shares compounds with KCNK9 inh; inhibition, % at 10 µM;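 active = thallium signal drop more than 5 SD beyond the mean of the no-compound control wells, seen in both duplicate plates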;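 note: signal is fluorescence rise after thallium addition divided by baseline fluorescence; plate controls were assay buffer only for no effect and full block by chlorpromazine control for full effect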
HEK293 Tl ctr = non-induced cell nonspecific activity of KCNK9 modulators; inhibition, % at 10 µM; AID 492997; non-induced KCNK9-HEK293, FluxOR thallium flux; 40% of 4,900 active; shares compounds with KCNK9 inh;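 active = thallium signal drop beyond 5 SD of the untreated control mean, on both duplicate plates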;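 note: plate controls were buffer only IC0 wells for no effect and SID17386958 at its maximal inhibitory level for full effect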
Starred values were filed as active, the others as inactive; i = inactive; . = not tested or not shown. Hits are enriched below; roughly 3.7% of the tested compounds scored in any of these assays.

SMILES	hERG rescue	KCNQ1 block	KCNK3 inh	KCNQ1 act	Kir21 block	KCNK9 inh	KCNK9 block conf	Kir21 sel	HEK293 Tl ctr
Cc1nc(S/C(=C/c2ccc(-c3cc(Cl)ccc3C)o2)C(=O)O)n[nH]1	-10	8*	i	i	-1	i	i	i	36%*
COC(=O)c1cn(CCOc2ccccc2F)c2ccccc12	-15	i	i	i	-0.58	-11*	45%*	i	44%*
Cc1occc1C(=O)Nc1cccc(C(F)(F)F)c1	-14	i	i	i	0.03	-9.3*	48%*	i	24%*
Fc1cccc(NCCc2c[nH]c3ccccc23)n1	-8	i	i	i	0.99	i	.	.	.
COc1ccc(Cl)cc1NC(=O)CSc1nc(N2CCCCC2)nc(N2CCCCC2)n1	-2	i	i	i	-0.62	-11*	36%*	i	26%*
Cc1cc(C)c(S(=O)(=O)c2ccccc2)c(OC(=O)c2c(Cl)cc(Cl)cc2Cl)n1	-7	i	i	i	0.88	-10*	52%*	i	32%*
O=C(O)c1cccc2c1-c1ccc(Cl)cc1C2	.	.	i	.	.	.	.	.	.
Cc1ccc(C(=O)N2CCN(c3ccccn3)CC2)cc1	1	i	i	i	-0.71	i	.	.	.
CCOCCc1nnc(NC(=O)C2CC(=O)N(CCc3ccc(F)cc3)C2)s1 (configuration not stated)	-4	i	i	i	-0.58	i	.	.	.
OC(CNCc1ccccc1)c1ccccc1 (configuration not stated)	-7	i	i	i	-0.22	i	.	.	.
c1ccc(C2c3[nH]c4ccccc4c3CCN2Cc2cccn2-c2ccccn2)nc1 (configuration not stated)	-19	i	i	i	-0.53	i	.	.	.
CCOc1ccc(-n2c(O)cc(=O)[nH]c2=O)cc1	-8	i	i	i	0.02	i	.	.	.
COCCN(C(=O)COC(=O)Cc1coc2cc3c(cc12)CCC3)c1c(N)n(Cc2ccccc2)c(=O)[nH]c1=O	-17	i	i	i	0.02	i	.	.	.
CCOc1ccc2[nH]c(=O)c(CN(CCc3ccccc3)C(=O)N3CCCC3)cc2c1	-11	i	i	i	1.4	i	i	i	i
O=C(NCc1ccccc1)C1=C[C@H](C2CCCCC2)C[C@H](OCc2ccc(CO)cc2)O1	-7	i	i	i	0.04	i	i	i	i
COC(CNC(=O)C1CCN(S(=O)(=O)c2ccc3nc4c(c(C(=O)O)c3c2)CC(C)CC4)CC1)OC (configuration not stated)	-2	i	i	i	0.82	i	.	.	.
CCOc1ccc(NS(=O)(=O)c2ccc(C(=O)N3CCCCCC3)cc2)cc1	-11	i	i	i	-0.28	i	i	i	i
COc1ccc([N+](=O)[O-])cc1NC(=O)C(C)Sc1nc(-c2ccccc2)cs1 (configuration not stated)	-13	i	i	i	-1.6	-8.1*	i	i	31%*
C/C(CC(=O)Nc1ccc(Cl)c(C(F)(F)F)c1)=N\NC(N)=S	-15	7*	i	i	0.58	i	i	i	i
O=C(O)c1ccc(CSc2nc(-c3ccccc3)cc(C(F)(F)F)n2)cc1	-6	i	i	i	0.15	i	i	i	i
O=C(Nc1ccc(N2CCOCC2)cc1)c1ccc(Cl)nc1	-3	i	i	i	0.53	i	.	.	.
CCOc1ccc([C@@H]2CC=C(C(=O)O)CN2S(=O)(=O)c2ccc(C)cc2)cc1	.	.	i	.	.	.	.	.	.
O=C(OCc1ccc(Cl)cc1)c1ccccc1C(=O)c1ccccc1	-9	i	i	i	-2.7	-12*	52%*	34%*	49%*
O=C(CN1CCN(c2cnn(-c3ccccc3)c(=O)c2Cl)CC1)NC1CCS(=O)(=O)C1 (configuration not stated)	.	.	i	.	.	.	.	.	.
O=C(Nc1nnc(C2CC2)s1)c1cc(-c2ccccc2)nn1-c1ccccc1	-6	i	i	i	-0.18	-9.4*	30%*	i	i
SMILES	hERG rescue	KCNQ1 block	KCNK3 inh	KCNQ1 act	Kir21 block	KCNK9 inh	KCNK9 block conf	Kir21 sel	HEK293 Tl ctr
CC1(c2ccccc2)CC(C)(C)N2C(=O)C(=O)c3cccc1c32 (configuration not stated)	-17	i	i	i	-2.1	i	i	i	i
CCCC(=O)Nc1nc(C)c(-c2csc(Nc3cc(OC)ccc3OC)n2)s1	-13	i	i	i	0.8	-17*	i	i	i
Cc1ccccc1C1CCCN(Cc2nc(C3CC3)no2)C1 (configuration not stated)	-7	i	i	i	-0.5	i	i	i	i
C=CCc1cccc([C@@H]2[C@@H](C)CC[C@H]3C(=O)N4[C@@H](c5cc(OC)c(OC)c(OC)c5)c5[nH]c6ccccc6c5C[C@H]4C(=O)N23)c1	-4	i	.	i	-0.01	i	.	.	.
CC(C)C(=O)Nc1ccc2nn(-c3ccc(F)cc3)nc2c1	-13	i	i	i	0.43	i	i	i	i
O=C1CC(N2CCC(c3nc4ccccc4o3)CC2)C(=O)N1c1cc(Cl)cc(Cl)c1 (configuration not stated)	-6	8*	i	i	1	-8.6*	43%*	i	i
CCn1c(SCCOc2ccc(Cl)cc2)nnc1-c1cccs1	-11	i	i	i	-5.8*	i	i	i	i
Cc1ccc(CO/N=C\Cc2snc(Sc3ncc(C(F)(F)F)cc3Cl)c2C#N)cc1	-12	i	i	i	-0.01	i	i	i	i
COC(=O)c1cc2occc2n1Cc1nc(-c2cccc(Cl)c2)oc1C	-9	i	i	i	-1.5	-9.3*	i	i	24%*
CCOC(=O)CSc1nc2c(sc(=S)n2-c2ccccc2OC)c(=O)n1-c1ccccc1OC	-4	i	i	i	2	-10*	i	i	31%*
O=C(CSc1nc2ccccc2o1)Nc1ccccc1N1CCCCCC1	-15	i	i	i	-3.3	-11*	61%*	40%*	41%*
COc1ccc(OC)c(C(c2nnnn2C2CCCC2)N2CCN(c3ccc(F)cc3)CC2)c1 (configuration not stated)	-2	6*	i	i	-0.79	-15*	52%*	i	44%*
Clc1ccc(/C=N/NC(=Nc2ccccc2)c2ccccn2)c(Cl)c1	-8	i	i	i	-0.61	i	i	i	i
